In ChEMBL document CHEMBL3751733, “Synergistic Antifungal Meroterpenes and Dioxolanone Derivatives from the Endophytic Fungus Guignardia sp” (J Nat Prod, 2015):
Converted amounts (≈) assume the structure as drawn. The source made the active and inactive calls. The rule behind the calls is not given here.

Key:
MCF7 = test: Cytotoxicity against human MCF7 cells by MTT assay; assay type: cell-based
How it was run: (§1)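 MTT assay with cisplatin as positive control.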

U2OS = test: Cytotoxicity against human U2OS cells by MTT assay; assay type: cell-based; how it was run: as §1
Escherichia coli = test: Antibacterial activity against Escherichia coli ATCC 25922 by broth microdilution method; assay type: functional
How it was run: (§2)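 Broth microdilution in 96-well plates; MIC read by comparing OD with the growth control; amoxicillin and streptomycin as positive controls.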

HepG2 = test: Cytotoxicity against human HepG2 cells by MTT assay; assay type: cell-based; how it was run: as §1
Pseudomonas aeruginosa = test: Antibacterial activity against Pseudomonas aeruginosa ATCC 9027 by broth microdilution method; assay type: functional; how it was run: as §2
Staphylococcus aureus = test: Antibacterial activity against Staphylococcus aureus ATCC 25923 by broth microdilution method; assay type: functional; how it was run: as §2
Bacillus subtilis = test: Antibacterial activity against Bacillus subtilis ATCC 6633 by broth microdilution method; assay type: functional; how it was run: as §2
Candida albicans [1] = test: Antibiofilm activity against Candida albicans ATCC 24433 after 24 hrs by XTT-based colorimetric assay; assay type: functional; conditions: ATCC 24433, 24 h
How it was run: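 XTT assay: YPD overnight culture, PBS-washed, 1.0 × 10^6 cfu/mL in RPMI-1640/MOPS; biofilms formed at 37 °C for 24 h, washed, then treated 24 h at 37 °C; 0.5 mg/mL XTT for 2 h, read at 490 nm. MIC = lowest concentration giving ≥80% reduction in XTT signal.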

Candida albicans [2] = test: Synergistic antibiofilm activity against Candida albicans ATCC 24433 assessed as fractional inhibition concentration index after 24 hrs in presence of fluconazole checkerboard assay; assay type: functional
How it was run: (§3)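 Preformed biofilms (1.0 × 10^6 cfu/mL in RPMI-1640/MOPS, 37 °C, 24 h) treated 24 h at 37 °C in a checkerboard: compounds 160 to 5 μg/mL, fluconazole 500 to 8 μg/mL. Read by 0.5 mg/mL XTT for 2 h at 490 nm, ≥80% reduction as endpoint; FICI calculated.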

Candida albicans [3] = test: Antifungal activity against Candida albicans ATCC 24433 assessed as fractional inhibition concentration index in presence of fluconazole by checkerboard assay; assay type: functional
How it was run: (§4)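 Checkerboard in RPMI-1640/MOPS, inoculum 1.0 × 10^4 cfu/mL, 35 °C, 24 h, OD 595 nm. Compound 25 to 0.8 μg/mL against fluconazole 4.0 to 0.0078 μg/mL. MIC = concentrations giving ≥80% growth reduction. FICI ≤ 0.5 counts as synergy; values compared at fluconazole 0.031 μg/mL.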

Candida albicans [4] = test: Synergistic antibiofilm activity against Candida albicans ATCC 24433 assessed as fractional inhibition concentration ratio after 24 hrs in presence of fluconazole by checkerboard assay; assay type: functional; how it was run: as §3
Candida albicans [5] = test: Antifungal activity against Candida albicans ATCC 24433 assessed as growth inhibition after 24 hrs by broth microdilution assay; assay type: functional; conditions: ATCC 24433, 24 h
How it was run: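 Broth microdilution: 24-h colonies suspended in 0.85% saline, diluted in RPMI-1640 with MOPS to 1.0 × 10^4 cfu/mL final, mixed 1:1 with sample; 35 °C, 24 h; OD 595 nm. MIC = lowest concentration giving 80% growth reduction. Fluconazole positive control; SD from three independent experiments.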

Candida albicans [6] = test: Antifungal activity against Candida albicans ATCC 24433 assessed as fractional inhibition concentration ratio in presence of fluconazole by checkerboard assay; assay type: functional; how it was run: as §4
Candida albicans [7] = test: Potentiation of antifungal activity of fluconazole against Candida albicans ATCC 24433 by checkerboard assay; assay type: functional; how it was run: as §4
Candida albicans [8] = test: Antifungal activity against Candida albicans ATCC 24433 assessed as synergistic growth inhibition after 24 hrs in presence of fluconazole by broth microdilution assay; assay type: functional; conditions: ATCC 24433, 24 h; how it was run: as §4
Candida albicans [9] = test: Antibiofilm activity against Candida albicans ATCC 24433 after 24 hrs in presence of fluconazole by XTT-based colorimetric assay; assay type: functional; conditions: ATCC 24433, 24 h; how it was run: as §3
Candida albicans [10] = test: Synergistic antibiofilm activity against Candida albicans ATCC 24433 assessed as reduction in biofilm formation at 40 to 80 ug/ml in presence of 63 ug/ml fluconazole by scanning electron microscopic analysis; assay type: functional, organism-based
How it was run: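 Biofilms grown 24 h at 37 °C on poly-L-lysine-treated glass coverslips from 1.0 × 10^6 cfu/mL, washed, then exposed 24 h to compound plus fluconazole; fixed in 2.5% glutaraldehyde (0.2 M PBS, pH 7.2) and 1% osmium, ethanol-dehydrated, critical-point dried, gold-coated; SEM at 10 kV.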

Row | MIC (Escherichia coli) | MIC (Pseudomonas aeruginosa) | MIC (Staphylococcus aureus) | MIC (Bacillus subtilis) | MIC80 (Candida albicans [1]) | MIC80 (Candida albicans [5]) | MIC80 (Candida albicans [8]) | MIC80 (Candida albicans [9]) | Compound | Activity (MCF7) | Activity (U2OS) | Activity (HepG2) | fractional inhibitory concentration index (FICI) (Candida albicans [2]) | fractional inhibitory concentration index (FICI) (Candida albicans [3]) | Ratio (Candida albicans [4]) | Ratio (Candida albicans [6]) | fold change (FC) (Candida albicans [7]) | MIC (Candida albicans [8]) | Activity (Candida albicans [10])
1 | > 100 µg/mL | > 100 µg/mL | > 100 µg/mL | 89.3 µg/mL (≈ 290 µM) | > 200 µg/mL |  |  |  | C=C(C)[C@@H]1CC[C@@]2(C)OC3=C(C[C@@H]12)C(=O)[C@](O)(CO)C[C@@H]3O | Non-toxic | Non-toxic | Non-toxic |  |  |  |  |  |  | 
2 | > 100 µg/mL | > 100 µg/mL | > 100 µg/mL | 37.3 µg/mL (≈ 128 µM) | > 200 µg/mL |  |  |  | C=C(C)[C@@H]1CC[C@@]2(C)OC3=C(C[C@@H]12)C(=O)[C@H](OC)C[C@@H]3O | Non-toxic | Non-toxic | Non-toxic |  |  |  |  |  |  | 
3 |  |  |  |  | > 200 µg/mL |  |  |  | C=C(C)[C@@H]1CC[C@@]2(C)OC3=C(C[C@@H]12)C(=O)[C@H](O)C[C@@H]3O | Non-toxic | Non-toxic | Non-toxic |  |  |  |  |  |  | 
4 | 88.3 µg/mL (≈ 288 µM) | 53.2 µg/mL (≈ 174 µM) | 73.6 µg/mL (≈ 240 µM) | 73.5 µg/mL (≈ 240 µM) | > 200 µg/mL | > 100 µg/mL | 25 µg/mL | 40 µg/mL | C=C(C)[C@@H]1[C@H](O)C[C@@]2(C)OC3=C(C[C@@H]12)C(=O)[C@]1(O)CO[C@H]3C1 | Non-toxic | Non-toxic | Non-toxic | <0.31 | <0.38 | <0.25 | <0.25 | >16 |  | 
5 |  |  |  |  | > 200 µg/mL |  |  |  | C=C(C)[C@@H]1CC[C@@]2(C)OC3=C(C[C@@H]12)C(=O)[C@@H](OC)C[C@@H]3O | Non-toxic | Non-toxic | Non-toxic |  |  |  |  |  |  | 
6 | > 100 µg/mL | 45.5 µg/mL (≈ 136 µM) | 37.7 µg/mL (≈ 113 µM) | 59.5 µg/mL (≈ 178 µM) | 145 µg/mL (≈ 434 µM) | 24.3 µg/mL (≈ 72.7 µM) | 6.3 µg/mL | 40 µg/mL | Oc1cccc2c1[C@H](O)[C@@H]1O[C@@H]1C21Oc2cccc3cccc(c23)O1 | Non-toxic | Non-toxic | Non-toxic | <0.34 | 0.38 | 0.28 | 0.26 |  |  | 
7 |  |  |  |  | > 200 µg/mL |  |  |  | C=C(C)[C@@H]1CC[C@@]2(C)OC3=C(C[C@@H]12)C(=O)[C@@H]1C[C@@]3(O)CO1 | Non-toxic | Non-toxic | Non-toxic |  |  |  |  |  |  | 
8 |  |  |  |  | > 200 µg/mL | 87.5 µg/mL (≈ 334 µM) | 6.3 µg/mL | 20 µg/mL | CC(C)[C@@]1(C(=O)O)OC(=O)/C(=C/c2ccccc2)O1 | Non-toxic | Non-toxic | Non-toxic | <0.16 | 0.19 | <0.1 | 0.07 |  |  | 
9 |  |  |  |  | > 200 µg/mL |  |  |  | C=C(CO)[C@@H]1CC[C@@]2(C)OC3=C(C[C@@H]12)C(=O)[C@]1(O)CO[C@H]3C1 | Non-toxic | Non-toxic | Non-toxic |  |  |  |  |  |  | 
10 |  |  | 0.8 µg/mL (≈ 2.19 µM) | 1 µg/mL (≈ 2.74 µM) |  |  |  |  | CC1(C)S[C@@H]2[C@H](NC(=O)[C@H](N)c3ccc(O)cc3)C(=O)N2[C@H]1C(=O)O [AMOXICILLIN] |  |  |  |  |  |  |  |  |  | 
11 | 35.9 µg/mL (≈ 116 µM) | 52.1 µg/mL (≈ 169 µM) | > 100 µg/mL | 67.7 µg/mL (≈ 220 µM) | > 200 µg/mL | 15.5 µg/mL (≈ 50.3 µM) | 6.3 µg/mL | 80 µg/mL | CC(C)(O)[C@@H]1CC[C@@]2(C)OC3=C(C[C@@H]12)C(=O)[C@]1(O)CO[C@H]3C1 | Non-toxic | Non-toxic | Non-toxic | <0.46 | 0.32 | <0.4 |  |  |  | 
12 | > 100 µg/mL | 25.5 µg/mL (≈ 87.8 µM) | > 100 µg/mL | > 100 µg/mL | > 200 µg/mL |  |  |  | C=C(C)[C@@H]1CC[C@@]2(C)OC3=C(C[C@@H]12)C(=O)[C@]1(O)CO[C@H]3C1 | Non-toxic | Non-toxic | Non-toxic |  |  |  |  |  |  | 
13 | 2.4 µg/mL (≈ 4.13 µM) | 1.7 µg/mL (≈ 2.92 µM) |  |  |  |  |  |  | CN[C@@H]1[C@H](O[C@H]2[C@H](O[C@H]3[C@H](O)[C@@H](O)[C@H](N=C(N)N)[C@@H](O)[C@@H]3N=C(N)N)O[C@@H](C)[C@]2(O)C=O)O[C@@H](CO)[C@H](O)[C@H]1O [STREPTOMYCIN] |  |  |  |  |  |  |  |  |  | 
14 |  |  |  |  | > 200 µg/mL | > 100 µg/mL | 25 µg/mL | 80 µg/mL | C[C@](O)(CO)[C@@H]1CC[C@@]2(C)OC3=C(C[C@@H]12)C(=O)[C@]1(O)CO[C@H]3C1 | Non-toxic | Non-toxic | Non-toxic | <0.46 | <0.38 | <0.4 | <0.25 |  |  | 
15 |  |  |  |  | > 200 µg/mL |  |  | 80 µg/mL | C=C(C)[C@@H]1C[C@H](O)[C@@]2(C)OC3=C(C[C@@H]12)C(=O)[C@]1(O)CO[C@H]3C1 | Non-toxic | Non-toxic | Non-toxic | <0.46 |  | <0.4 |  |  |  | 
16 |  |  |  |  | > 200 µg/mL |  |  |  | COC(=O)[C@]1(C(C)C)OC(=O)/C(=C\c2ccc(O)cc2)O1 | Non-toxic | Non-toxic | Non-toxic |  |  |  |  |  |  | 
17 |  |  |  |  | > 200 µg/mL |  |  |  | C=C(COC(C)=O)[C@@H]1CC[C@@]2(C)OC3=C(C[C@@H]12)C(=O)[C@]1(O)CO[C@H]3C1 | Non-toxic | Non-toxic | Non-toxic |  |  |  |  |  |  | 
18 |  |  |  |  | > 200 µg/mL |  |  | 80 µg/mL | C=C(C)[C@@H]1C[C@H](O)[C@@]2(C)OC3=C(C[C@@H]12)C(=O)[C@](O)(CO)C[C@@H]3O | Non-toxic | Non-toxic | Non-toxic | <0.46 |  | <0.4 |  |  |  | 
19 | 78 µg/mL (≈ 240 µM) | > 100 µg/mL | 79.2 µg/mL (≈ 244 µM) | > 100 µg/mL | > 200 µg/mL | 57.3 µg/mL (≈ 177 µM) | 6.3 µg/mL | 40 µg/mL | C[C@@]12CC[C@@H]([C@](C)(O)CO)[C@@H]1CC1=C(O2)[C@@H]2C[C@@](O)(CO2)C1=O | Non-toxic | Non-toxic | Non-toxic | <0.31 | 0.23 | <0.25 | 0.11 | >16 |  | Active

Row | Compound | MIC (Escherichia coli) | MIC (Pseudomonas aeruginosa) | MIC (Staphylococcus aureus) | MIC (Bacillus subtilis) | MIC80 (Candida albicans [1]) | MIC80 (Candida albicans [5]) | MIC80 (Candida albicans [8]) | MIC80 (Candida albicans [9]) | Activity (MCF7) | Activity (U2OS) | Activity (HepG2) | fractional inhibitory concentration index (FICI) (Candida albicans [2]) | fractional inhibitory concentration index (FICI) (Candida albicans [3]) | Ratio (Candida albicans [4]) | Ratio (Candida albicans [6]) | fold change (FC) (Candida albicans [7]) | MIC (Candida albicans [8]) | Activity (Candida albicans [10])
20 | CC(C)[C@H]1OC(=O)[C@H](Cc2ccccc2)N(C)C(=O)[C@@H](C(C)C)OC(=O)[C@H](Cc2ccccc2)N(C)C(=O)[C@@H](C(C)C)OC(=O)[C@H](Cc2ccccc2)N(C)C1=O |  |  |  |  | > 200 µg/mL | > 100 µg/mL |  | 40 µg/mL |  |  |  | <0.31 | <0.13 | <0.25 | <0.013 | >16 | 1.3 µg/mL | 
